Bioassay records from PubChem.
Compounds with a hit are over-represented: about 4.1% of the library has one in this group of screens.
KCNK3 inh = human KCNK3 channel inhibition, primary screen; 340,000 compounds, 0.84% hits; CHO-KCNK3 thallium flux, FluxOR fluorescence; hits give low values; B-score at 10 µM; AID 602410;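 active = B-score under library mean minus 4 SD, starting fluorescence ratio at most library mean plus 5 SD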;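 also: more negative B-score means stronger inhibition of thallium flux through KCNK3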
KCNQ1 act = human KCNQ1 channel potentiation or activation; P51787; CHO-K1 KCNQ1, thallium flux FluxOR fluorescence; hits give high values; B-score at 10 µM; 310,000 compounds, 0.35% hits; AID 2648;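 active = fluorescence ratio B-score, a plate-corrected score, at least three library SD, with initial intensity B-score within 5 SD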
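assay system = CHO-K1 cells stably expressing KCNQ1 | medium = assay buffer, equal DMSO in all wells | timing = 37 °C overnight plating, 90-min dark dye load, 20-min compound pretreatment | measured by = kinetic FluxOR thallium fluorescence, 10-s 1-Hz baseline, 110-s post-stimulus read | measure = fluorescence change relative to baseline, converted to B score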
hERG protect = shields human hERG channel from block by proarrhythmic agents; 310,000 compounds, 0.51% hits; activation (rescue from dofetilide block), less the hit threshold, % at 10 µM; CHO-hERG, FluxOR thallium flux, dofetilide IC70 present;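 active = activation above the mean of controls blocked by dofetilide plus 5 SD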;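 also: thallium influx through hERG after potassium depolarization seen as dye fluorescence rise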
KCNQ1 inh = blocks the human KCNQ1 potassium channel; CHO-K1 KCNQ1, FluxOR thallium flux fluorescence; hits give high values; P51787; 310,000 compounds, 1.3% hits; AID 2642; B-score at 10 µM;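 active = compounds whose thallium flux B-score, printed positive for inhibition, exceeds three library SD while starting fluorescence stays within three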;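 also: channel opened by potassium depolarization with thallium stimulus after 20 min compound exposure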
KCNK9 inh = inhibitors of human KCNK9 two-pore domain potassium channel | Q9NPC2 | 310,000 compounds, 1.2% hits | HEK293 KCNK9, FluxOR thallium flux fluorescence; hits give low values | AID 488922 | B-score at 10 µM;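 active = ratio B-score over 3 SD below the library mean, with starting fluorescence within 5 SD of its mean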;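 also: negative B-score means less thallium flux so channel inhibition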
KCC2 mod = modulators of human KCC2 chloride dependent transport; Q9H2X9; KCC2 cells, thallium flux FluoZin-2 fluorescence; B-score of Tl+ flux slope (higher = more flux/activation; lower = inhibition) at 10 µM; 190,000 compounds, 2.2% hits;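 active = thallium flux slope and its plate-corrected score both differing from the plate sample mean at a set confidence after two filtering rounds, in either direction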;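 also: slope of fluorescence scaled to starting intensity during 10 to 20 s after thallium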
KCNK9 block conf = human KCNK9 inhibitor confirmation. shares compounds with KCNK9 inh. HEK293 KCNK9 cells, FluxOR thallium flux fluorescence. inhibition, % at 10 µM. 4,900 compounds, 43% hits. AID 492992;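 active = thallium signal inhibited by more than 5 SD of the compound-free buffer control wells, on both duplicate plates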;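 also: 0% = assay buffer control wells without compound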
Kir2-1 spec = tests whether KCNK9 modulators also affect mouse Kir2.1; shares compounds with KCNK9 inh; Kir2.1 cells, FluxOR thallium flux fluorescence; inhibition, % at 10 µM; 4,900 compounds, 4% hits; AID 492993;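 active = thallium signal drop more than 5 SD beyond the mean of the no-compound control wells, seen in both duplicate plates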;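 also: signal is fluorescence rise after thallium addition divided by baseline fluorescence; plate controls were assay buffer only for no effect and full block by chlorpromazine control for full effect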
KCNK9 uninduced = non-induced cell nonspecific activity of KCNK9 modulators; 4,900 compounds, 40% hits; inhibition, % at 10 µM; shares compounds with KCNK9 inh; non-induced KCNK9-HEK293, FluxOR thallium flux;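 active = thallium signal drop beyond 5 SD of the untreated control mean, on both duplicate plates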;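 also: plate controls were buffer only IC0 wells for no effect and SID17386958 at its maximal inhibitory level for full effect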
Starred values were filed as active, the others as inactive; i = inactive; . = no result given.

SMILES	KCNK3 inh	KCNQ1 act	hERG protect	KCNQ1 inh	KCNK9 inh	KCC2 mod	KCNK9 block conf	Kir2-1 spec	KCNK9 uninduced
O=C1c2ccccc2C2=Nc3ccccc3SC(c3ccc(Cl)cc3)C12 (stereo not drawn)	i	i	-12	i	-13*	-0.082	46%*	i	34%*
CCN(Cc1ccccc1)C(c1cccs1)c1nnnn1C1CCCCC1 (stereo not drawn)	i	i	-5	i	-12*	1.4	56%*	i	34%*
CCN(CC)c1ccc(S(=O)(=O)N2CCOCC2)cc1NC(=O)CN1CCc2ccccc2C1	i	i	-3	i	-10*	-0.22	51%*	i	i
CCc1ccc(NC(=S)N(Cc2ccccc2)Cc2ccccn2)cc1	i	i	-4	i	i	.	.	.	.
COc1cc(CNC(=O)CCCC(=O)c2ccccc2)cc(OC)c1OC	i	i	-6	i	i	.	.	.	.
CNc1ccc(/C=C/C(=O)c2cccc3ccccc23)cc1[N+](=O)[O-]	i	i	-12	i	-11*	0.35	48%*	i	36%*
Cc1ccc(NC(=O)CN2C(=O)S/C(=C\c3cc(C)n(-c4ccc(C(=O)O)cc4)c3C)C2=O)cc1	i	i	-12	i	i	0.066	i	i	i
C/C(=N\NC(N)=O)c1ccc(Cl)s1	i	i	-11	i	i	-0.86	.	.	.
COC(=O)CN1C(c2cccc(Cl)c2)=Nc2ccc(Cl)cc2C1c1ccccc1 (stereo not drawn)	i	i	-6	i	-16*	-0.2	58%*	i	47%*
Cc1ccc(C(=O)Nc2nnc(NC(=S)Nc3ccccc3)s2)cc1	i	i	-12	i	i	0.36	i	i	i
COc1cccc(C2c3c(oc4ccccc4c3=O)C(=O)N2CCCN(C)C)c1OC (stereo not drawn)	i	i	-3	i	i	.	.	.	.
CCCCC(=O)N(c1ccc(C(=O)O)cc1)c1nc(-c2ccc(Cl)cc2)c(CC)s1	i	i	-10	i	i	-1.8	i	i	i
CCOc1ccc2[nH]c3c(=O)n(CCC4=CCCCC4)cnc3c2c1	i	i	-10	i	i	0.71	i	i	i
Cc1ccc(C2NC(c3ccc(C)cc3)C(C)C(=NO)C2C)cc1 (stereo not drawn)	i	i	-10	i	i	.	i	i	i
CCCSc1nc(=S)n(Cc2ccccc2)c(C)c1C(C)=O	i	i	-5	i	-13*	-0.02	66%*	i	i
CS(=O)(=O)N1CCN(C(=O)c2ccccc2)C1	i	i	-10	i	i	.	.	.	.
O=C(N/N=C/c1ccncc1)c1cccs1	i	i	-8	i	i	.	.	.	.
S=c1[nH]nc(COc2ccccc2)n1/N=C/c1ccc(Cl)cc1	i	i	-2	i	i	.	.	.	.
NC(=S)n1[nH]c(-c2ccc([N+](=O)[O-])cc2)c(N=Nc2cccc(Cl)c2)c1=O	i	8*	-10	i	i	5.8*	i	i	i
NNC(=O)c1ccc(Cn2cc(Cl)cn2)cc1	i	i	-3	i	i	-0.54	.	.	.
Cc1ccc(NC(=O)c2sccc2SCc2cccc(C(F)(F)F)c2)cc1	i	i	-10	10*	-14*	0.063	64%*	48%*	50%*
COc1cccc(-c2nnc(SCc3ccccn3)n2C)c1	i	i	-10	i	i	-0.34	.	.	.
CCC1=NN(C(=O)c2cccc(Br)c2)C(O)(c2ccc(Br)cc2)C1 (stereo not drawn)	i	i	-14	8*	-10*	6.5*	42%*	i	26%*
CCOc1ccccc1C1c2[nH]c3ccccc3c2C[C@H]2C(=O)N(C3CCN(Cc4ccccc4)CC3)CC(=O)N12 (stereo partly drawn)	i	i	-14	i	i	.	i	i	i
